p-CIP stab down – p/CIP-EGFP fusion destabilizers, primary screen, fluorescence, F442A cells; Q05BA5; 16 h; decrease of EGFP signal, % at 10 µM; hit rate 0.01% among 290,000;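 active means EGFP signal decrease of at least 30% at 10 µM or well 3 SD below plate mean, unless failing retest; inactive means the rest, including hits failing retest or dose response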
A3A deaminase – APOBEC3A ssDNA deaminase inhibitors, primary screen, selectivity assay for APOBEC3G inhibitor project, biochemical, FAM/TAMRA oligo cleavage fluorescence | DNA dC->dU-editing enzyme APOBEC-3A (Homo sapiens), P31941 | recombinant A3A, FAM/TAMRA ssDNA deamination fluorescence | inhibition, % at 20 µM | hit rate 0.41% among 330,000 | AID 493011, 2011;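 active means at least 40% inhibition at 20 µM here, with at most 30% in a related deaminase screen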
TbMetRS inhib – T. brucei MetRS inhibitors, primary screen, biochemical, luminescence. inhibition, % at 11.9 µM. purified T. brucei MetRS, ATP depletion, Kinase-Glo luminescence. hit rate 0.4% among 360,000. methionyl-tRNA synthetase (Trypanosoma brucei brucei);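 active means inhibition above a per-plate cutoff of the control wells' mean inhibition plus 3 SD, cut at about 5.5% in these data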
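assay system = parasite MetRS enzyme | timing = 15 min preincubation, 2 h reaction, all 25 °C | evaluation = percent inhibition relative to median high and low control wells | medium = HEPES buffer containing pyrophosphatase, BSA, spermine, DTT | compound = single dose, 11.9 µM final nominal, 0.9% final DMSO | detection = Kinase-Glo luminescence, ATP depletion format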
APOBEC3G inh – APOBEC3G DNA deaminase inhibitors, primary screen, biochemical, fluorescence, single-stranded DNA substrate, uHTS. recombinant A3G, ssDNA deamination FAM/TAMRA fluorescence. hit rate 0.28% among 330,000. DNA dC->dU-editing enzyme APOBEC-3G (Homo sapiens), Q9HC16. inhibition, % at 20 µM;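 active means inhibition of at least 40% at 20 µM, with no more than 30% in the related APOBEC3A deaminase screen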
Target sequence (Q9HC16 whole entry, looked up): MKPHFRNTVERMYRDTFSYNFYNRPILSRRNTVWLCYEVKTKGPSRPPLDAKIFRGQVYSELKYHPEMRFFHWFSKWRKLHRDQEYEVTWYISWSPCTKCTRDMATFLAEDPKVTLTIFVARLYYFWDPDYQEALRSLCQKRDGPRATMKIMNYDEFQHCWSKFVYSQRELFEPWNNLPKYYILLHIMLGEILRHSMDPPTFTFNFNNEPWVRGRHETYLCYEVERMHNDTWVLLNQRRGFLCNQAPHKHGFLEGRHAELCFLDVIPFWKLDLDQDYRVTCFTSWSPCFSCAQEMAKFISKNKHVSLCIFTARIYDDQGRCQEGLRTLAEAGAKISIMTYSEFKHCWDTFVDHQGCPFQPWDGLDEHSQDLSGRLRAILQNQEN
PHOSPHO1 block – PubChem AID 1565 | Phosphoethanolamine/phosphocholine phosphatase (Homo sapiens), Q8TCT1 | recombinant PHOSPHO1, absorbance phosphatase assay | inhibition, % at 13.3 µM | hit rate 1.1% among 290,000; in the data active means inhibition above about 60%
APOBEC3A confirm – APOBEC3A deaminase inhibitors, retest, confirmation, selectivity assay for APOBEC3G inhibitor project, biochemical, single concentration, fluorescence readout | recombinant A3A, ssDNA deaminase UDG fluorescence assay | inhibition, % at 20 µM | AID 493151, 2011 | hit rate 63% among 1,400 | shares compounds with A3A deaminase;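 active means inhibition reaching a set limit, 80% of the first screen's cutoff, at 20 µM in any replicate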
UDG A3A counter – E. coli UDG inhibitors, confirmation, counter-screen for APOBEC3A inhibitor project, biochemical, single concentration, fluorescence, FAM/TAMRA oligo; shares compounds with A3A deaminase; UDG counterscreen, FAM/TAMRA uracil oligo fluorescence; inhibition, % at 20 µM; 1,000 tested, under 10 active; call rule not given here
Numbers stand for hits; 0 = inactive; - = not tested or not shown. Rows were chosen to be rich in hits. Some 1.8% of all compounds tested hit in one or more screens of this group.

SMILES	p-CIP stab down	A3A deaminase	TbMetRS inhib	APOBEC3G inh	PHOSPHO1 block	APOBEC3A confirm	UDG A3A counter
Cc1ccc(-c2cn(-c3ccccc3)c(SCC(N)=O)n2)cc1C	0	0	0	0	0	-	-
O=C(NC1=C(Nc2ccc(Cl)cc2)C(=O)c2ccccc2C1=O)c1ccccc1	0	0	0	0	0	-	-
N#C/C(=C\c1cn(-c2ccccc2)nc1-c1cccnc1)c1nnc2n1CCCCC2	0	43	0	0	0	0	0
COc1cc2cc(CN(CCc3ccccc3C)C(=S)NCCCN(C)C)c(=O)[nH]c2cc1OC	0	0	0	0	0	-	-
O=C(CCN1CCCO1)NC1CCCc2c1cnn2-c1ccccc1F (stereo not given)	0	0	0	0	0	-	-
CC1(C)CC(N2CCCCC2)=CC(=[N+]2CCCCC2)C1	0	60	0	0	0	69	0
CCN1CCN(S(=O)(=O)c2ccc(Cl)c(C(=O)N(CC)CC(=O)Nc3ccc(OC)cc3)c2)CC1	0	54	0	0	0	71	0
COC(=O)c1ccc(NCC(=O)Nc2cc(C)cc(C)c2)cc1	0	50.1	0	0	0	0	-
COc1ccc(OC)c(NC(=O)COC(=O)c2cc3c(s2)CCC3)c1	0	0	0	0	0	-	-
CCOc1ccc(S(=O)(=O)N2CCOCC2)cc1NC(=O)CN1C(=O)NC2(CCCCC2)C1=O	-	0	0	0	-	-	-
CCCCN(C)C1CCN(C(=S)Nc2cccc(SC)c2)CC1	0	0	0	0	0	-	-
CN1CCN(S(=O)(=O)c2cccc(C(=O)N(C)CC(=O)Nc3ccc(F)c(F)c3F)c2)CC1	-	57	0	0	-	66	0
CN(CC(=O)Nc1c(Cl)cccc1Cl)C(=O)c1ccc(-n2cncn2)c([N+](=O)[O-])c1	-	0	0	0	-	-	-
CC(C)C[C@@H]1COc2cc(N3CCSCC3)ccc2S(=O)(=O)N1	-	-	0	-	-	-	-
CN1CCCN(S(=O)(=O)c2ccccc2)CC1	0	67	0	0	0	61	0
COc1ccccc1NC(=O)COC(=O)c1cc2c(s1)CCC2	-	56	0	0	-	46	0
COc1ccc(Cl)cc1C(=O)NNC(=S)NC(=O)c1ccc(F)c(F)c1	0	0	0	0	0	-	-
CN(C)CCN(Cc1ccccc1)C(=O)[C@H](Cc1ccccc1)N1C(=O)c2ccccc2C1=O	0	42	0	0	0	0	-
Cc1ccc(S(=O)(=O)N2CCOCC2)cc1NC(=O)COC(=O)c1cc(=O)c2ccccc2o1	0	0	0	0	0	-	-
COc1ccc2cc(C)c3nnc(SCC(=O)Nc4cc(OC)c(OC)cc4C(=O)O)n3c2c1	0	98.7	0	0	0	0	0
O=C(Nc1nc2ccccc2s1)C1CCN(S(=O)(=O)c2cc([N+](=O)[O-])ccc2Cl)CC1	0	80	0	0	0	40	-
C[n+]1cccc(C(=O)N/N=C/c2ccc3c(c2)OCO3)c1	0	75	0	0	0	69	0
CCn1c(C)[n+](Cc2ccccc2)c2ccc(Cl)cc21	0	60	0	0	0	73	0
C=CCOc1ccc(C(=O)Nc2ccccc2C(=O)NCc2cccnc2)cc1	0	42.6	0	0	0	33.8	0
Cc1csc(NC(=O)CSC2=NCCS2)n1	0	0	0	0	0	-	-
SMILES	p-CIP stab down	A3A deaminase	TbMetRS inhib	APOBEC3G inh	PHOSPHO1 block	APOBEC3A confirm	UDG A3A counter
COC(=O)c1cc(C(=O)OCC(=O)N2c3ccccc3NC(=O)C2(C)C)cc([N+](=O)[O-])c1	0	97	0	0	0	0	0
O=C(c1ccc(=O)oc1)N1CCOCC1	0	95	0	0	0	84	-
O=C(Nc1ccc(F)cc1F)c1ccc(-n2cccn2)c([N+](=O)[O-])c1	0	0	0	0	0	-	-
CCc1c(C(=O)Nc2ccccc2)c(C)[nH]c(=S)c1C#N	0	0	0	0	0	-	-
O=C1/C(=C/c2ccco2)SC(=S)N1CC1CCCO1 (stereo not given)	0	56	0	0	0	26	0
COc1cc(/C=C/c2cccc[n+]2C)ccc1OCC(=O)Nc1ccccc1C	0	82	0	0	0	72	0
COCCN(C(=O)c1cc2c(s1)CCC2)c1c(N)n(CC(C)C)c(=O)[nH]c1=O	-	0	0	0	-	-	-

Screens as filed in PubChem.
